Key:
[1] = folding enthalpy; higher = less favourable; fluorescence melt of hairpins on a sequencing array, two-state fit; details: sodium 0.088 M
Method in brief: (§1)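 Bootstrapped two-state fits yielded melting temperature and folding enthalpy for library hairpins. Cy3 fluorescence, with annealed Cy3 and quencher oligos, was imaged on a sequenced MiSeq flow cell in 50 mM Na-HEPES pH 8.0, 25 mM NaCl in 2.5 °C steps up to 60 °C, and normalised to pre-quench Cy3 and to control constructs. Four replicates were combined by inverse variance, and fitted temperatures were raised by 9.35 °C to match UV melts.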

[2] = melting temperature; fluorescence melt of hairpins on a sequencing array, two-state fit, raised by 9.35 °C to match UV melts; details: sodium 0.088 M
Method in brief: as §1

Sequence | folding enthalpy [1] [kJ/mol] | Tm [2] [°C]
GCGATAGGTCGC ((((....)))) | -103 | 51.4
GCGATATCTCGC ((((....)))) | -85.8 | 48.5
GCGATATGTCGC ((((....)))) | -111 | 55
GCGATCAATCGC ((((....)))) | -104 | 51.1
GCGATCACTCGC ((((....)))) | -109 | 47.2
GCGATCAGTCGC ((((....)))) | -97.3 | 49.3
GCGATCCGAAAGGAACGC (((.(((....))).))) | -168 | 66.8
GCGATCGAAAGATTGCGC ((((((....)))..))) | -166 | 57.2
GCGATCGCTCGC ((((....)))) | -101 | 49.6
GCGATCTGTCGC ((((....)))) | -140 | 51.6
GCGATGCGAAAGCAATGC ((..(((....)))..)) | -76 | 53.1
GCGATGCGAAAGCAGGGC ((..(((....)))..)) | -85.3 | 61.4
GCGATGCGAAAGCGTTGC ((.(.((....)).).)) | -108 | 57.2
GCGATTAATCGC ((((....)))) | -123 | 56.1
GCGATTCGAAAGAACGC (((.(((....)))))) | -126 | 52.8
GCGATTGATCGC ((((....)))) | -132 | 53.1
GCGATTGGAAACAATCAC (.(((((....))))).) | -82.5 | 40
GCGATTGGAAACAATCGC (((((((....))))))) | -165 | 69
GCGATTGGAAACAGTCGC ((((.((....)).)))) | -176 | 54.2
GCGATTGGAAACGATCGC (((((.(....).))))) | -205 | 56.4
GCGCAAACGAAAGTTCGC (((..(((....)))))) | -94.7 | 46.7
GCGCACGAAAGTGTTCGC ((((((....)))..))) | -92.5 | 48.2
GCGCACGGAAACGTGCAC (.(((((....))))).) | -42.1 | 52.2

Sequence | folding enthalpy [1] [kJ/mol] | Tm [2] [°C]
GCGCAGCGAAAGCAACGC (((..((....))..))) | -42.8 | 49.6
GCGCAGCGAAAGCAGTGC ((.(.((....)).).)) | -50.2 | 54.4
GCGCAGCGAAAGCGACGC (((..((....))..))) | -66.2 | 57.6
GCGCAGCGAAAGCGCCGC (((..((....))..))) | -54.8 | 59.4
GCGCAGCGAAAGCGGGGC ((.(.((....)).).)) | -59.9 | 57.6
GCGCAGCGAAAGCTAGGC ((..(((....)))..)) | -23.7 | 39.7
GCGCAGCGAAAGCTCGC (((.(((....)))))) | -66.1 | 63.3
GCGCAGCGAAAGCTCGGC ((..(((....)))..)) | -31.8 | 40.3
GCGCAGCGAAAGCTTAGC ((..(((....)))..)) | -38.4 | 40.5
GCGCAGCGAAAGCTTGGC ((..(((....)))..)) | -26.6 | 38.5
GCGCAGGGAAACCCGCGC ((((.((....)).)))) | -142 | 66.8
GCGCAGGGAAACCTGTGC ((.((((....)))).)) | -117 | 57.7
GCGCATCCGAAAGGACGC (((..(((....)))))) | -85.6 | 50.2
GCGCATGGAAACGTGTGC ((.((.(....).)).)) | -153 | 46.6
GCGCCAGGAAACCGACGC (((.(.(....).).))) | -123 | 39.4
GCGCCCGAAAGGGAACGC ((((((....)))..))) | -140 | 54.7
GCGCCCGAAAGGGATCGC ((((((....)))..))) | -85.4 | 51.8
GCGCCCGAAAGGGCCCGC ((((((....)))..))) | -41.5 | 44.7
GCGCCCGAAAGGGTACGC ((((((....)))..))) | -115 | 55.1
GCGCCCGCGAAAGCGCGC (((..(((....)))))) | -67.8 | 58.5
GCGCCGCGAAAGCAACGC (((..((....))..))) | -75.8 | 51.1
GCGCCGCGAAAGCAGAGC ((.(.((....)).).)) | -116 | 66.7
GCGCCGCGAAAGCCACGC (((..((....))..))) | -72.6 | 50.1

Sequence | folding enthalpy [1] [kJ/mol] | Tm [2] [°C]
GCGCCGCGAAAGCCGAGC ((.(.((....)).).)) | -79.3 | 50.5
GCGCCGCGAAAGCGAGGC ((..(((....)))..)) | -57.4 | 54.8
GCGCCGCGAAAGCGCTGC ((..(((....)))..)) | -65.4 | 61.1
GCGCCGCGAAAGCGTAGC ((..(((....)))..)) | -56.7 | 59.1
GCGCCGCGAAAGCTACGC (((..((....))..))) | -87.3 | 53.5
GCGCCGCGAAAGCTGGGC ((.(.((....)).).)) | -67.2 | 57
GCGCCGGCGAAAGCCCGC (((..(((....)))))) | -63.6 | 55.5
GCGCCTCCGAAAGGACGC (((..(((....)))))) | -105 | 50.1
GCGCCTCGAAAGAGACGC (((.(((....))).))) | -107 | 59.4
GCGCCTGCGAAAGCACGC (((..(((....)))))) | -69.7 | 47.7
GCGCCTGGAAACAGACGC (((.(((....))).))) | -123 | 55.8
GCGCCTTCGAAAGAACGC (((..(((....)))))) | -80.3 | 38.6
GCGCGAACGAAAGTTCGC (((..(((....)))))) | -26.2 | 68.4
GCGCGACGAAAGTCTCGC (((.(((....))).))) | -144 | 60.6
GCGCGAGGAAACTTGCGC ((((.((....)).)))) | -159 | 65.6
GCGCGCGAAAGCGTTCGC ((((((....)))..))) | -61.2 | 53.3
GCGCGGCGAAAGCACCGC (((..((....))..))) | -69.5 | 56.1
GCGCGGCGAAAGCCCCGC (((.(((....))).))) | -158 | 59.4
GCGCGGCGAAAGCGGGGC ((.(.((....)).).)) | -116 | 64.4
GCGCGGCGAAAGCTGAGC ((.(.((....)).).)) | -130 | 63.2
GCGCGGCGAAAGCTTCGC (((..((....))..))) | -87 | 55.8
GCGCGGGGAAACCCACGC (((.(((....))).))) | -147 | 61.6
GCGCGTACGAAAGTACGC (((..(((....)))))) | -27.8 | 63.2

Sequence | folding enthalpy [1] [kJ/mol] | Tm [2] [°C]
GCGCTACGAAAGTAACGC (((.(((....))).))) | -172 | 56.5
GCGCTAGCGAAAGCTCGC (((..(((....)))))) | -44.6 | 45.4
GCGCTAGGAAACCAACGC (((.(.(....).).))) | -43.9 | 28.6
GCGCTAGGAAACCAGCAC (.(((.(....).))).) | -40.5 | 26.8
GCGCTAGGAAACTAGCAC (.(((((....))))).) | -64.3 | 44
GCGCTAGGAAACTAGTGC ((.((((....)))).)) | -187 | 53.3
GCGCTCACGAAAGTGCGC (((..(((....)))))) | -158 | 60
GCGCTCCCGAAAGGGCGC (((..(((....)))))) | -146 | 62.2
GCGCTCCGAAAGGACCGC (((.(((....))).))) | -187 | 53
GCGCTCGAAAGAGACCGC ((((((....)))..))) | -91 | 44.9
GCGCTCGAAAGAGCCGC ((((((....))).))) | -78.4 | 62.4
GCGCTCGAAAGAGTACGC ((((((....)))..))) | -107 | 50
GCGCTGCGAAAGCACGC (((.(((....)))))) | -73.6 | 69.2
GCGCTGCGAAAGCGACGC (((..((....))..))) | -112 | 63.7
GCGCTGCGAAAGCGGGGC ((.(.((....)).).)) | -120 | 67.8
GCGCTGCGAAAGCTACGC (((..((....))..))) | -96.4 | 55.8
GCGCTGGGAAACCAGCAC (.(((((....))))).) | -49.9 | 50.4
GCGCTGGGAAACCAGTGC ((.((((....)))).)) | -192 | 60.6
GCGCTTACGAAAGTACGC (((..(((....)))))) | -89.7 | 46.2
GCGCTTGCGAAAGCACGC (((..(((....)))))) | -66.4 | 55.2
GCGGAACGAAAGTTCGC (((.(((....)))))) | -102 | 58.9
GCGGAATCCCGC ((((....)))) | -92.3 | 53.9
GCGGAATCGAAAGATCGC (((..(((....)))))) | -108 | 45.5
